Each structure is given as a SMILES string.

For the first series, the target named is T1, Interleukin-2 (Homo sapiens, UniProt P60568). The experiment in a line: Effective concentration required against phosphorylation of Mammary gland factor/STAT5. The class given is functional, Mus musculus.
Settings: not given
The procedure, abridged:
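Mouse CTLL-2 T cells grown to about 1 × 10^6 cells/mL in RPMI/IL-2, starved of IL-2 overnight, then given 2-fold serial compound dilutions in medium with 0.1 ng/mL human IL-2 for 30 min at 37 °C. Phospho-STAT5 measured by western blot and densitometry, plotted against concentration; average of three experiments.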
Target sequence in this assay (P60568 whole entry): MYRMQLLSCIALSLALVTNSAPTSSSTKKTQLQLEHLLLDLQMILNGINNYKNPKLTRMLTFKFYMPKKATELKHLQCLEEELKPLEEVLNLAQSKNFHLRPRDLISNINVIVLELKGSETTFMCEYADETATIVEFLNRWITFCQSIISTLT
In turn, `COC(=O)[C@H](Cc1ccc(C#Cc2ccccc2)cc1)NC(=O)C[C@H]1CCCN(C(=N)N)C1` came in with a concentration for a half-maximal effect (EC50) of 100 µM. The same measure, in the same setting: then `CC(C)C[C@@H](N=C(N)N)C(=O)NCC(=O)N1CCC(c2cc(-c3cccc(Cl)c3Cl)nn2C)CC1`, with ~25 µM.

Another series addresses T1, Interleukin-2. Nature of the series: Inhibition of mouse Interleukin-2 receptor alpha. To be noted: target entry is the homologue from another species.
Target sequence in this assay (P60568 whole entry): as above
On to `COC(=O)[C@H](Cc1ccc(C#Cc2ccccc2)cc1)NC(=O)C[C@H]1CCCN(C(=N)N)C1`, for which the midpoint of inhibition, the IC50, lay at 7 µM. On to `CNC(=O)C[C@H]1CCCN(C(=N)N)C1`, for which the IC50 is > 10000 µM.

On to `COCC(=O)N[C@@H](Cc1ccc(C#Cc2ccccc2)cc1)C(=O)O`, for which the half-inhibitory concentration (IC50) was found to be 2200 µM.

In the next series the target is T1, Interleukin-2. Nature of the series: Inhibition of mouse interleukin-2 alpha receptor by ELISA. The settings on record: target entry is the homologue from another species. The essentials:
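ELISA: 15 nM biotinylated IL-2Rα captured on streptavidin-coated wells; 3-fold serial compound dilutions with 5 nM IL-2 (2% DMSO final) in Superblock/0.01% Tween 20 incubated on receptor.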
Target sequence in this assay (P60568 whole entry): as above
In the case of `COC(=O)[C@H](Cc1ccc(C#Cc2ccccc2)cc1)NC(=O)CNC(=O)[C@@H](N=C(N)N)C(C)(C)C`, the half-maximal inhibitory concentration (IC50) was found to be 9 µM. In turn, `COC(=O)[C@H](Cc1ccc(C#Cc2ccccc2)cc1)NC(=O)CNC(=O)CN(C)C(=N)N` registered a half-inhibitory concentration (IC50) of 1200 µM. Still for that read-out and setting: then `CC[C@@H](C)[C@H](N=C(N)N)C(=O)NCC(=O)N[C@@H](Cc1ccc(C#Cc2ccccc2)cc1)C(=O)OC`, with 26 µM. The same measure, in the same setting: the same measure for `COC(=O)[C@H](Cc1ccc(C#Cc2ccccc2)cc1)NC(=O)CNC(=O)CNC(=N)N`: > 2000 µM; for `COC(=O)[C@H](Cc1ccc(C#Cc2ccccc2)cc1)NC(=O)CNC(=O)[C@@H](CCC(N)=O)N=C(N)N`: 900 µM. The same measure, in the same setting: then `COC(=O)[C@H](Cc1ccc(C#Cc2ccccc2)cc1)NC(=O)CNC(=O)[C@@H](CC1CCCCC1)N=C(N)N`, with 37 µM. The molecule `COC(=O)[C@H](Cc1ccc(C#Cc2ccccc2)cc1)NC(=O)CNC(=O)[C@@H]1CCCN1C(=N)N` came in with an IC50 of 720 µM. The molecule `COC(=O)[C@H](Cc1ccc(C#Cc2ccccc2)cc1)NC(=O)CNC(=O)[C@H](N=C(N)N)C1CCCCC1` had a 50% inhibitory concentration (IC50) of 20 µM. As to `COC(=O)[C@H](Cc1ccc(C#Cc2ccccc2)cc1)NC(=O)CNC(=O)[C@@H](C)N=C(N)N`, the IC50 is ~2000 µM. Same read-out and setting: then `COC(=O)[C@H](Cc1ccc(C#Cc2ccccc2)cc1)NC(=O)CNC(=O)[C@H](C)N=C(N)N`, with 280 µM. Still for that read-out and setting: then `COC(=O)[C@H](Cc1ccc(C#Cc2ccccc2)cc1)NC(=O)CNC(=O)[C@H](N=C(N)N)C(C)C`, with > 2000 µM; and `COC(=O)[C@H](Cc1ccc(C#Cc2ccccc2)cc1)NC(=O)CNC(=O)[C@H]1CCCN1C(=N)N`, with 1000 µM; and `COC(=O)[C@H](Cc1ccc(C#Cc2ccccc2)cc1)NC(=O)CNC(=O)[C@@H](N=C(N)N)C(C)C`, with 80 µM.

The target of the next series is T1, Interleukin-2. Nature of the series: Dissociation constant for human Interleukin-2 by SPR assay.
Settings: not given
Target sequence in this assay (P60568 whole entry, looked up): as the sequence (P60568 whole entry) above
Take `COCC(=O)N[C@@H](Cc1ccc(C#Cc2ccccc2)cc1)C(=O)O`: the KdSPA was determined as 1.5 mM.

System in the next series: not listed separately
Nature of the series: Plasma clearance in mouse. The class given is ADME, organism-based. To be noted: read-out: Clp. The procedure, abridged: (§1)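 Male CD-1 mice, 10 mg/kg IV bolus via lateral tail vein, 2.5 mg/mL in PEG 400; three mice per time point. Cardiac blood into sodium-EDTA at 0.5–8 h, plasma by LC-MS/MS against a plasma standard curve; parameters from mean concentration–time profiles.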
For the molecule `CC(C)C[C@@H](NC(=N)N)C(=O)NCC(=O)N1CCC(c2cc(-c3ccc(OCc4ccc(C(=O)O)o4)c(Cl)c3Cl)nn2C)CC1`, the clearance was found to be 13.6 mL/min/kg.

System in a further series: not listed separately
The experiment in a line: Volume distribution (steady state) of compound was determined in mouse. Type of series: ADME, organism-based. The settings on record: in vivo, read-out: Vss. The essentials: as §1
As for `CC(C)C[C@@H](NC(=N)N)C(=O)NCC(=O)N1CCC(c2cc(-c3ccc(OCc4ccc(C(=O)O)o4)c(Cl)c3Cl)nn2C)CC1`, the Vd turned out to be 1.1 L/kg.

The target of the next series is T1, Interleukin-2. The experiment in a line: Concentration required to inhibit mouse interleukin-2 alpha receptor was determined by SPA assay.
Settings: not given
The procedure, abridged:
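SPA: compounds as 3-fold serial dilutions in DMSO added to 10 nM tritiated propionic acid-labeled IL-2 in Superblock, then to biotinylated IL-2Rα on streptavidin scintillant beads (0.7 mg/mL). Scintillation from receptor-bound IL-2 counted; IC50 by nonlinear regression of counts vs concentration.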
Target sequence in this assay (P60568 whole entry): as above
For the molecule `Cc1cccc(-c2cc(C3CCN(C(=O)CNC(=O)[C@H](N=C(N)N)C4CCCCC4)CC3)[nH]n2)c1`, the midpoint of inhibition, the IC50, lay at 150 µM. Same read-out and setting: the same measure for `CC(C)C[C@@H](N=C(N)N)C(=O)NCC(=O)N1CCC(c2cc(-c3cccc(Cl)c3Cl)nn2C)CC1`: 2 µM; for `Cn1nc(-c2cccc(Cl)c2Cl)cc1C1CCN(C(=O)CNC(=O)[C@H](N=C(N)N)C2CCCCC2)CC1`: 20 µM; for `NC(N)=N[C@@H](C(=O)NCC(=O)N1CCC(c2cc(-c3cccc(Cl)c3)n[nH]2)CC1)C1CCCCC1`: 130 µM. On the same count and under the same terms, the same measure for `N=C(N)N[C@@H](C(=O)NCC(=O)N1CCC(c2cc(-c3ccc(O)cc3Cl)[nH]n2)CC1)C1CCCCC1`: 30 µM. Still for that read-out and setting: then `Cn1nc(C2CCN(C(=O)CNC(=O)[C@H](N=C(N)N)C3CCCCC3)CC2)cc1-c1cccc(Cl)c1Cl`, with 50 µM; and `Cc1ccccc1-c1cc(C2CCN(C(=O)CNC(=O)[C@H](N=C(N)N)C3CCCCC3)CC2)[nH]n1`, with 50 µM; and `N=C(N)N[C@@H](C(=O)NCC(=O)N1CCC(c2cc(-c3ccc(Cl)cc3Cl)[nH]n2)CC1)C1CCCCC1`, with 10 µM. The molecule `NC(N)=N[C@@H](C(=O)NCC(=O)N1CCC(c2cc(-c3ccccc3Cl)n[nH]2)CC1)C1CCCCC1` registered a 50% inhibitory concentration (IC50) of 40 µM. Same read-out and setting: then `Cc1cccc(-c2cc(C3CCN(C(=O)CNC(=O)[C@H](N=C(N)N)C4CCCCC4)CC3)[nH]n2)c1C`, with 130 µM. Still for that read-out and setting: the same measure for `CC(C)C[C@@H](N=C(N)N)C(=O)NCC(=O)N1CCC(c2cc(-c3ccc(OCc4ccc(CC(=O)O)cc4)c(Cl)c3Cl)nn2C)CC1`: 0.6 µM. On the same count and under the same terms, then `CC(C)C[C@@H](N=C(N)N)C(=O)NCC(=O)N1CCC(c2cc(-c3ccc(O)c(Cl)c3Cl)nn2C)CC1`, with 8.1 µM. `CC1C(c2cccc(Cl)c2Cl)=NN=C1C1CCN(C(=O)CNC(=O)[C@H](N=C(N)N)C2CCCCC2)CC1` (some centres undefined) had an IC50 of 400 µM. `NC(N)=N[C@@H](C(=O)NCC(=O)N1CCC(c2cc(-c3ccccc3)n[nH]2)CC1)C1CCCCC1` displayed a half-inhibitory concentration (IC50) of 120 µM.

In turn, `COC(=O)c1ccc(COc2ccc(-c3cc(C4CCN(C(=O)CNC(=O)[C@@H](CC(C)C)N=C(N)N)CC4)n(C)n3)c(Cl)c2Cl)cc1` yielded an IC50 of 40 µM. On the same count and under the same terms, the same measure for `N=C(N)N[C@@H](C(=O)NCC(=O)N1CCC(c2cccc(-c3ccc(Cl)cc3Cl)c2)CC1)C1CCCCC1`: 150 µM; for `NC(N)=N[C@@H](C(=O)NCC(=O)N1CCC(c2cc(-c3ccc(Cl)c(Cl)c3)n[nH]2)CC1)C1CCCCC1`: 110 µM; for `NC(N)=N[C@@H](C(=O)NCC(=O)N1CCC(c2nc(-c3ccc(Cl)cc3Cl)no2)CC1)C1CCCCC1`: 500 µM. In turn, `CC(C)C[C@@H](N=C(N)N)C(=O)NCC(=O)N1CCC(c2cc(-c3ccc(OCc4cccc(C(=O)O)c4)c(Cl)c3Cl)nn2C)CC1` registered an IC50 of 0.4 µM. On the same count and under the same terms, the same measure for `CC(C)C[C@@H](N=C(N)N)C(=O)NCC(=O)N1CCC(c2cc(-c3ccc(OCc4ccccc4)c(Cl)c3Cl)nn2C)CC1`: 35 µM.

`COc1ccc(-c2cc(C3CCN(C(=O)CNC(=O)[C@H](N=C(N)N)C4CCCCC4)CC3)[nH]n2)c(Cl)c1` came in with an IC50 of 50 µM. On the same count and under the same terms, the same measure for `CC(C)C[C@@H](N=C(N)N)C(=O)NCC(=O)N1CCC(c2cc(-c3ccc(OCc4ccc(C(=O)O)cc4)c(Cl)c3Cl)nn2C)CC1`: 0.2 µM; for `COc1ccc(-c2cc(C3CCN(C(=O)CNC(=O)[C@@H](CC(C)C)N=C(N)N)CC3)n(C)n2)c(Cl)c1Cl`: 3.5 µM.

The values are drawn from ChEMBL document CHEMBL1149175, “Integrating fragment assembly and biophysical methods in the chemical advancement of small-molecule antagonists of IL-2: an approach for inhibiting protein-protein interactions” (J Med Chem, 2004).
